Results reported in ChEMBL document CHEMBL1221230, “Inhibition of eukaryotic translation elongation by cycloheximide and lactimidomycin” (Nat Chem Biol, 2010).
Active and inactive are the calls of the source. The rule behind the calls is not given here.

What was measured:
MCF-10A = assay: Anticancer activity against human MCF10A cells after 24 hrs by [3H]thymidine incorporation assay; format: functional, cell-based
MDA-MB-231 = assay: Antitumor activity against human MDA-MB-231 cells xenografted in nude mouse assessed as inhibition of tumor growth at 0.6 mg/kg, sc qd for 1 month administered post tumor implantation; format: functional, organism-based; set-up: dose 0.6 mg/kg
How it was run: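 Two million MDA-MB-231 cells injected subcutaneously into female nude mice; once tumours palpable, compound 0.6 mg/kg or solvent given daily for one month; tumour growth followed.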

Saccharomyces cerevisiae [1] = assay: Antimicrobial activity against Saccharomyces cerevisiae J47alpha; format: functional, organism-based
How it was run: (§1)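 Four isogenic S. cerevisiae strain pairs, each differing only by presence or absence of cyh2, exposed to varying compound concentrations; growth read by optical density; IC50 derived per strain, resistance as ratio between paired strains.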

Saccharomyces cerevisiae [2] = assay: Antimicrobial activity against Saccharomyces cerevisiae JB503; format: functional, organism-based; how it was run: as §1
Saccharomyces cerevisiae [3] = assay: Antimicrobial activity against Saccharomyces cerevisiae BY686 expressing ribosomal protein cyh2 and harboring mutation in rpl28; format: functional, organism-based; how it was run: as §1
Saccharomyces cerevisiae [4] = assay: Antimicrobial activity against Saccharomyces cerevisiae BY108; format: functional, organism-based; how it was run: as §1
Saccharomyces cerevisiae [5] = assay: Antimicrobial activity against Saccharomyces cerevisiae BY724 expressing ribosomal protein cyh2 and harboring mutation in rpl28; format: functional, organism-based; how it was run: as §1
Saccharomyces cerevisiae [6] = assay: Antimicrobial activity against Saccharomyces cerevisiae JB281; format: functional, organism-based; how it was run: as §1
Saccharomyces cerevisiae [7] = assay: Antimicrobial activity against Saccharomyces cerevisiae BY740 expressing ribosomal protein cyh2 and harboring mutation in rpl28; format: functional, organism-based; how it was run: as §1
Saccharomyces cerevisiae [8] = assay: Fold resistance, ratio of IC50 Saccharomyces cerevisiae J407alpha expressing ribosomal protein cyh2 and harboring mutation in rpl28 to IC50 for Saccharomyces cerevisiae J47alpha; format: functional; how it was run: as §1
Saccharomyces cerevisiae [9] = assay: Fold resistance, ratio of IC50 for Saccharomyces cerevisiae BY724 expressing ribosomal protein cyh2 and harboring mutation in rpl28 to IC50 for Saccharomyces cerevisiae BY108; format: functional; how it was run: as §1
HEK-293T = assay: Effect on polyribosome profiling in human HEK293T cells assessed as accumulation of 80S ribosomes at 50 uM after 30 mins by spectrophotometry; format: functional, cell-based
How it was run: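 HEK 293T cells treated 30 min with compound, then lysed; lysates centrifuged through 15–45% sucrose gradient to give polysome profiles.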

HeLa [10] = assay: Antiproliferative activity against human HeLa cells assessed as incorporation of [3H]thymidine in nuclear DNA at 2.5 uM after 24 hrs by scintillation counting; format: functional, cell-based
How it was run: (§2)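 Each of three tumour cell lines incubated with compound at 2.5 μM for 24 h, then [³H]thymidine added to monitor DNA synthesis; initial proliferation screen.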

Jurkat = assay: Antiproliferative activity against human Jurkat cells assessed as incorporation of [3H]thymidine in nuclear DNA at 2.5 uM after 24 hrs by scintillation counting; format: functional, cell-based; how it was run: as §2
HeLa [11] = assay: Inhibition of protein synthesis in human HeLa cells assessed as [35S]cysteine/methionine utilization after 2 hrs by scintillation spectroscopy; format: functional, cell-based
How it was run: (§3)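 HeLa cells incubated 2 h with varying compound concentrations plus [³⁵S]cysteine/methionine (translation) or [³H]uridine (transcription). Protein synthesis: scintillation counting of TCA-precipitated protein on PVDF membrane. Transcription: scintillation counting of nucleic acids bound to GF/C glass fibre filter.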

HeLa [12] = assay: Inhibition of transcriptional activity in human HeLa cells assessed as [3H]uridine utilization after 2 hrs by scintillation counting; format: functional, cell-based; how it was run: as §3
[13] = Effect on polyribosome profiling assessed as accumulation of 80S ribosomes after 15 mins by scintillation spectroscopy; format: functional
How it was run: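 Capped [³²P]-labelled rabbit β-globin RNA incubated in rabbit reticulocyte lysate with compound for 15 min, then centrifuged through 10–35% sucrose gradient.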

Oryctolagus cuniculus = species: Oryctolagus cuniculus; assay: Inhibition of translational activity in rabbit reticulocyte assessed as occurrence of ribosomal arrest at start codon at 200 uM by toeprinting assay; format: functional
How it was run: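 Labelled rabbit β-globin mRNA incubated in rabbit reticulocyte lysate with inhibitor; mixture centrifuged through sucrose gradient, 80S fractions taken to isolate stalled ribosomes; primer extended by AMV reverse transcriptase toward stalled ribosome to map arrest site.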

[14] = Inhibition of elF4A-mediated renilla luciferase translational activity at 0.02 to 5 uM in presence of EMCV IRES element
[15] = target: Elongation factor 2 (Homo sapiens) (UniProt P13639); assay: Inhibition of eEF2-mediated tRNA translocation assessed as inhibition of polyphenylalanine synthesis at 200 uM after 10 mins by scintillation counting
[16] = target: T1, Elongation factor 1-alpha 1 (Homo sapiens) (UniProt P68104); assay: Inhibition of eEF1A-mediated tRNA binding to ternary complex at 200 uM after 10 mins by filtration binding assay
T1 sequence (whole entry): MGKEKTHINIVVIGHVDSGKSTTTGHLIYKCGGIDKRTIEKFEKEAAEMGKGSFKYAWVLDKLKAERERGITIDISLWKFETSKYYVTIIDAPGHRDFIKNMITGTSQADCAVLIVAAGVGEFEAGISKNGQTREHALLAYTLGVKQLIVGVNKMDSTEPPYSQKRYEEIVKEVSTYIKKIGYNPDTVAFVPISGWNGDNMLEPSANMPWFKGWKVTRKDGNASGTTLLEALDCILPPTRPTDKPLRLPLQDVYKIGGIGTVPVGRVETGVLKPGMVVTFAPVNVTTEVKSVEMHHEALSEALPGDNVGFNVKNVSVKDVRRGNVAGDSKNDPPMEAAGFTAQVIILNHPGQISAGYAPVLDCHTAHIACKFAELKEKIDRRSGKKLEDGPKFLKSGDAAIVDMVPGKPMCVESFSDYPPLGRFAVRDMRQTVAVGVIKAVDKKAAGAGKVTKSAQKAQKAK
How it was run: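 Ribosomes (89 pmol) in 20 mM HEPES pH 7.4, 100 mM KCl, 10 mM MgCl₂, 1 mM DTT with 200 ng poly(U), 2.2 μg eEF1A, 150 μM GDPNP and 200 μM compound, before 10 pmol [¹⁴C]Phe-tRNA^Phe added; 10 min at 37°C; nitrocellulose filtration, scintillation counting.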

[17] = target: Elongation factor 2 (Homo sapiens) (UniProt P13639); assay: Inhibition of eEF2-mediated tRNA translocation assessed as decrease in tripeptide (Met-Phe-Phe) formation by TLC
[18] = Binding affinity to 60S ribosome E-site by footprinting assay
How it was run: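 DMS footprinting of salt-washed 80S ribosomes preincubated 5 min at room temperature with compound, DMS then 5 min at 37°C; rRNA primer extension with AMV reverse transcriptase and [α-³²P]TTP, sequencing gel. For K_D, 300 μl volume at 50 or 100 nM ribosomes titrated with increasing compound.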

Hs-578T = assay: Anticancer activity against human Hs 578T cells after 24 hrs by [3H]thymidine incorporation assay; format: functional, cell-based
HCC1937 = assay: Anticancer activity against human HCC1937 cells after 24 hrs by [3H]thymidine incorporation assay; format: functional, cell-based
HCC1395 = assay: Anticancer activity against human HCC1395 cells after 24 hrs by [3H]thymidine incorporation assay; format: functional, cell-based
HCC2218 = assay: Anticancer activity against human HCC2218 cells after 24 hrs by [3H]thymidine incorporation assay; format: functional, cell-based
BT-474 = assay: Anticancer activity against human BT474 cells after 24 hrs by [3H]thymidine incorporation assay; format: functional, cell-based
MCF7 = assay: Anticancer activity against human MCF7 cells after 24 hrs by [3H]thymidine incorporation assay; format: functional, cell-based

C/C(=C\[C@H](C)C(=O)C[C@H](O)CC1CC(=O)NC(=O)C1)[C@@H]1OC(=O)/C=C/CC/C=C/C=C\[C@@H]1C [LACTIMIDOMYCIN]
Activity (MCF-10A): Active | Activity (MDA-MB-231): Active | IC50 (Saccharomyces cerevisiae [1]): 4.6 nM | IC50 (Saccharomyces cerevisiae [2]): 58 nM | IC50 (Saccharomyces cerevisiae [3]): 596 nM | IC50 (Saccharomyces cerevisiae [4]): 488 nM | IC50 (Saccharomyces cerevisiae [5]): 6530 nM | IC50 (Saccharomyces cerevisiae [6]): 59 nM | IC50 (Saccharomyces cerevisiae [7]): 1210 nM | Ratio IC50 (Saccharomyces cerevisiae [8]): 241 | Ratio IC50 (Saccharomyces cerevisiae [9]): 13.4 | Activity (HEK-293T): Active | Activity (HeLa [10]): inactive | Activity (Jurkat): inactive | IC50 (HeLa [11]): 37.8 nM | inhibition (HeLa [11]): Dose-dependent effect | IC50 (HeLa [12]): > 10000 nM | Activity [13]: Active | inhibition (Oryctolagus cuniculus): Active | inhibition [14]: Active | inhibition [15]: Active | inhibition [16]: inactive | inhibition [17]: Active | Activity [18]: Dose-dependent effect | Kd [18]: 500 nM | Activity (Hs-578T): Active | Activity (HCC1937): Active | Activity (HCC1395): Active | Activity (HCC2218): Active | Activity (BT-474): Active | Activity (MCF7): Active
